Source: PubChem
Sampled rows, rich in hits. Any-hit rate of the full collection: about 3.7%.
KCNK3 block: human KCNK3 channel inhibition, primary screen. O14649. CHO-KCNK3 thallium flux, FluxOR fluorescence; active compounds read low. B-score at 10 µM. 0.84% of 340,000 active. AID 602410;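 active = B-score under library mean minus 4 SD, starting fluorescence ratio at most library mean plus 5 SD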;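 note: more negative B-score means stronger inhibition of thallium flux through KCNK3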
Target sequence (O14649 whole entry, looked up): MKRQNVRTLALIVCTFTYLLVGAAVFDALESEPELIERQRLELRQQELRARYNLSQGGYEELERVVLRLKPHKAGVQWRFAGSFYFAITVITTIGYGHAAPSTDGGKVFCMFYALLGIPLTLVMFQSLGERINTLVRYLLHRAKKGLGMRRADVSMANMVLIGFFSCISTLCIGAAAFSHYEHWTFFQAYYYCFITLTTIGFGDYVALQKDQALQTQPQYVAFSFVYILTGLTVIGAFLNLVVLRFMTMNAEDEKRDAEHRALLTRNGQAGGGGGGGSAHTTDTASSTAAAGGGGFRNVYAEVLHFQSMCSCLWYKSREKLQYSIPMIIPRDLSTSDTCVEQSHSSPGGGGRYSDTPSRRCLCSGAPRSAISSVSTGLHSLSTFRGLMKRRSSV
KCNQ1 block: inhibitors of human KCNQ1 potassium channel; P51787; CHO-K1 KCNQ1, FluxOR thallium flux fluorescence; active compounds read high; B-score at 10 µM; 1.3% of 310,000 active; AID 2642;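 active = compounds whose thallium flux B-score, printed positive for inhibition, exceeds three library SD while starting fluorescence stays within three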;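 note: channel opened by potassium depolarization with thallium stimulus after 20 min compound exposure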
KCNK9 block: inhibitors of human KCNK9 two-pore domain potassium channel; Q9NPC2; 1.2% of 310,000 active; HEK293 KCNK9, FluxOR thallium flux fluorescence; active compounds read low; AID 488922; B-score at 10 µM;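 active = ratio B-score over 3 SD below the library mean, with starting fluorescence within 5 SD of its mean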;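 note: negative B-score means less thallium flux so channel inhibition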
hERG rescue: hERG (human) protection from proarrhythmic block | AID 1511 | 0.51% of 310,000 active | activation (rescue from dofetilide block), less the hit threshold, % at 10 µM | CHO-hERG, FluxOR thallium flux, dofetilide IC70 present;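 active = activation above the mean of controls blocked by dofetilide plus 5 SD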;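 note: thallium influx through hERG after potassium depolarization seen as dye fluorescence rise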
Kir21 block: blocks the mouse Kir2.1 inward-rectifier potassium channel; B-score at 10 µM; HEK293-Kir2.1, FluxOR thallium flux fluorescence; active compounds read low; AID 1672; 0.85% of 310,000 active; P35561;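 active = fluorescence ratio B-score at or below minus 3 SD of library scores, with starting-brightness B-score within 2 SD, cut at about -4.2 in these data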;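 note: channel flux triggered by added potassium and thallium sulfate stimulus; B-score of peak minus minimum fluorescence over baseline after thallium stimulus; more negative B-score means stronger Kir2.1 block with less thallium influx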
KCNQ1 act: human KCNQ1 channel potentiation or activation; P51787; CHO-K1 KCNQ1, thallium flux FluxOR fluorescence; active compounds read high; B-score at 10 µM; 0.35% of 310,000 active; AID 2648;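 active = fluorescence ratio B-score, a plate-corrected score, at least three library SD, with initial intensity B-score within 5 SD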
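Medium – assay buffer, equal DMSO in all wells · Material – CHO-K1 cell line with stable KCNQ1 potassium channel expression · Signal – kinetic FluxOR thallium fluorescence, 10-s 1-Hz baseline, 110-s post-stimulus read · Compound – single concentration per compound, DMSO matched to controls · Schedule – 37 °C overnight plating, 90-min dark dye load, 20-min compound pretreatment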
KCNK9 block conf: confirmation of human KCNK9 potassium channel inhibitors; shares compounds with KCNK9 block; HEK293 KCNK9 cells, FluxOR thallium flux fluorescence; inhibition, % at 10 µM; 43% of 4,900 active;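 active = thallium signal inhibited by more than 5 SD of the compound-free buffer control wells, on both duplicate plates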;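 note: 0% = assay buffer control wells without compound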
Kir21 sel: selectivity of KCNK9 modulators against mouse Kir2.1 | shares compounds with KCNK9 block | Kir2.1 cells, FluxOR thallium flux fluorescence | inhibition, % at 10 µM | 4% of 4,900 active | AID 492993;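 active = thallium signal drop more than 5 SD beyond the mean of the no-compound control wells, seen in both duplicate plates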;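 note: signal is fluorescence rise after thallium addition divided by baseline fluorescence; plate controls were assay buffer only for no effect and full block by chlorpromazine control for full effect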
KCNK9 uninduced: second counter-screen for KCNK9 modulators: effect in non-induced cells; 40% of 4,900 active; inhibition, % at 10 µM; non-induced KCNK9-HEK293, FluxOR thallium flux; AID 492997; shares compounds with KCNK9 block;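 active = thallium signal drop beyond 5 SD of the untreated control mean, on both duplicate plates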;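 note: plate controls were buffer only IC0 wells for no effect and SID17386958 at its maximal inhibitory level for full effect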
* hit, by the source's call; i = inactive; . = not tested or not shown; ! = not active in a repeat.

SMILES | KCNK3 block | KCNQ1 block | KCNK9 block | hERG rescue | Kir21 block | KCNQ1 act | KCNK9 block conf | Kir21 sel | KCNK9 uninduced
CC1=NOC(=O)/C1=C\c1ccc(-c2cc(Cl)ccc2Cl)o1 | i | i | i | -2.9 | -0.07 | i | i | i | i
Cc1cccc(NC(=S)NCCC(c2ccccc2)c2ccccc2)c1 | i | i | i | -17.8 | -0.6 | i | . | . | .
Cc1ccc(CON=C2CCN(c3ncc(C(F)(F)F)cc3Cl)CC2)cc1 | i | i | i | -9.2 | -2.68 | i | i | i | i
CCCCN(CCCC)CCNC(=O)CN1C(=O)COc2ccc(S(=O)(=O)N3CCC(C)CC3)cc21 | i | i | i | -5.8 | -1.87 | i | . | . | .
OC1CCN(c2c3c(nc4cc(-c5ccc(F)cc5)nn24)CCC3)CC1 | i | i | i | -8.3 | 0.98 | i | . | . | .
Cc1ccc(-c2nn(-c3cc(Cl)ccc3[N+](=O)[O-])c(=O)c3ccccc23)cc1C | i | i | i | -9.1 | -0.67 | i | i | i | i
COc1ccc(S(=O)(=O)NCC(c2cccnc2)N2CCN(Cc3ccccc3)CC2)cc1C (stereo unspecified) | i | i | i | -8.9 | -1.81 | i | . | . | .
O=C(OCC1OC(n2ccc(=O)[nH]c2=O)C2OC12)c1ccccc1 (stereo unspecified) | i | . | . | . | . | . | . | . | .
Cc1ccc(NC(=O)c2cccc3c2C(=O)N(C2CCCCC2)C3)c(Cl)c1 | i | i | -18* | -7.7 | -0.63 | i | 55.5%* | i | 43.5%*
Clc1ccc(SCCOCCN2CCc3ccccc3C2)cc1 | i | i | i | -8.6 | -8.54* | i | i | i | i
Cc1ccc(NC(=O)CN2CCCN(S(=O)(=O)c3ccc(Br)s3)CC2)cc1 | i | i | i | -10.8 | 0.85 | i | . | . | .
CC(=O)c1cc(CC=C(C)C)c(O)cc1O | i | i | -8.65* | -9.8 | 1.18 | i | 27.0%* | i | i
CCN(CC)C(=O)Cn1cc(C(=O)C(=O)N2CCN(c3ccc(OC)cc3)CC2)c2ccccc21 | i | i | i | -7.1 | -0.46 | i | . | . | .
COc1ccccc1NC(=S)NC(=O)c1c(-c2ccccc2Cl)noc1C | i | i | i | -7.2 | -0.18 | i | i | i | i
CC(C)(C)C1CCc2c(sc3c2C(=O)NC(c2ccco2)N3)C1 (stereo unspecified) | i | i | i | 2.0 | 1.14 | i | i | i | i
Cc1ccc(-c2cccc(C(=O)NCCc3ccccc3)n2)c2ccccc12 | i | i | -16.6* | -12.2 | 1.24 | i | 75.5%* | i | 32.0%*
O=Cc1cc(Cl)ccc1OCCN1CCC(Cc2ccccc2)CC1 | i | i | i | -26.3 | -4.77* | i | i | i | i
CSc1ccc(CNCC2CCCO2)cc1 (stereo unspecified) | i | i | i | -7.6 | 2.69 | i | . | . | .
CCOc1ccccc1OCC(=O)OC(C)C(=O)Nc1ncc(Cl)cc1Cl (stereo unspecified) | i | . | . | . | . | . | . | . | .
CCOC(=O)c1c(C)[nH]c(C)c1C(=O)CSc1nc2ccccc2n1CCC#N | i | i | i | -10.8 | -0.39 | i | . | . | .
c1ccc2oc(-c3csc(NCC4CCCO4)n3)cc2c1 (stereo unspecified) | i | i | i | -6.9 | 0.38 | i | i | i | i
CNC(=O)/C(C#N)=C/c1c(N2CCN(c3cccc(Cl)c3)CC2)nc2c(C)cccn2c1=O | i | i | i | -4.6 | 0.39 | i | . | . | .
N#Cc1nc(COc2ccc(F)cc2)oc1N1CCCCC1 | i | i | i | -13.6 | -0.32 | i | i | i | i
C/C(=N/OC(=O)C1CC12CCC2)c1ccc(Br)cc1 (stereo unspecified) | i | i | i | -9.6 | 0.41 | i | i | i | i
CCOc1ccccc1NC(=O)N1CCC(C(=O)c2ccc(F)cc2)CC1 | i | i | -10* | -19.5 | -0.62 | i | 41.5%* | i | 36.5%*
SMILES | KCNK3 block | KCNQ1 block | KCNK9 block | hERG rescue | Kir21 block | KCNQ1 act | KCNK9 block conf | Kir21 sel | KCNK9 uninduced
CCCOc1ccc(C(=O)C(CN2CCOCC2)c2ccccc2)cc1 (stereo unspecified) | i | i | i | -8.2 | -0.27 | i | i | i | i
Cc1cc(-c2ccccc2)c2c3c(c(-c4ccccc4)n2n1)c(=O)n(C)c(=O)n3C | i | i | -8.76* | -6.3 | -0.25 | i | i | i | 36.5%*
O=C(CSc1ccc(Cl)cc1)N1CCN(c2ccc([N+](=O)[O-])cc2Cl)CC1 | i | i | i | -8.9 | -0.67 | i | . | . | .
Cc1cnc(C(=O)OCc2nc3ccsc3c(=O)[nH]2)cn1 | i | . | . | . | . | . | . | . | .
NC(=NCCCCCCN=C(N)/N=C(\N)Nc1ccc(Cl)cc1)/N=C(\N)Nc1ccc(Cl)cc1 | i | i | -10.2* | -5.0 | -0.15 | 12*! | 50.5%* | 38.5%* | i
COc1ccc(C2=NN(C(=O)c3cccc([N+](=O)[O-])c3)C(c3cccc([N+](=O)[O-])c3)C2)cc1 (stereo unspecified) | i | i | -13.2* | -8.6 | -0.12 | i | 64.5%* | i | 35.0%*
Cc1cc(S(=O)(=O)N2CCCCCC2)c(Cl)cc1Cl | i | i | i | -13.5 | 0.99 | i | i | i | i
COc1cccc(CNC(=O)c2cccc(NC(=O)C3=C(C)OCCS3)c2)c1 | i | i | -8.88* | -13.3 | 1.48 | i | 50.0%* | i | i
Cc1cccc(N2CCN(Cc3nc(-c4ccc(F)cc4F)oc3C)CC2)n1 | i | i | i | -22.9 | -2.79 | i | i | i | i
CCN(c1ccccc1)S(=O)(=O)c1cc(NC(=O)CSc2n[nH]c(=O)[nH]c2=O)ccc1Cl | i | i | i | -12.4 | 0.39 | i | . | . | .
COC(=O)CNC(c1ccccc1)c1cc(Br)ccc1NC(=O)OCc1ccccc1 (stereo unspecified) | i | i | -18.1* | -4.5 | -1.47 | i | 74.0%* | i | 63.5%*
